From ChEMBL document CHEMBL1121452, “8-Chloro-1-methyl-6-phenyl-4H-s-triazolo[4,3-a][1,4]benzodiazepines with substituents at C-4” (1980)

Columns and labels:
Type in all cases: functional
[1] = species on record: Mus musculus; assay: Evaluated for the pentylene induced clonic convulsions (P) in CF1 mice
How it was run: (§1)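 Compounds dissolved or suspended in 0.25% aqueous methylcellulose and given ip to mice in groups of four or six per dose, at several dose levels spaced 0.3 log units apart. Scoring follows previously described procedures. ED50 values in mg/kg were calculated by the Spearman-Karber method.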

[2] = species on record: Mus musculus; assay: Loss of righting reflex (LORR) was evaluated in CF1 mice; how it was run: as §1
[3] = species on record: Mus musculus; assay: Evaluated for antagonistic activity on nicotine-induced tonic-extensor convulsions (TE) in CF1 mice; how it was run: as §1
[4] = species on record: Mus musculus; assay: Loss of traction (TR) was evaluated in CF1 mice; how it was run: as §1
[5] = species on record: Mus musculus; assay: Evaluated for the antagonism of nicotine induced death (D) in CF1 mice; how it was run: as §1
[6] = species on record: Mus musculus; assay: Loss of righting reflex (LORR) was evaluated in mice; how it was run: as §1
[7] = species on record: Mus musculus; assay: Loss of traction (TR) was evaluated in mice; how it was run: as §1

Structure (SMILES) | ED50 [1] [mg/kg] | ED50 [2] [mg/kg] | ED50 [3] [mg/kg] | ED50 [4] [mg/kg] | ED50 [5] [mg/kg] | ED50 [6] [mg/kg] | ED50 [7] [mg/kg]
CC(=O)OC1N=C(c2ccccc2)c2cc(Cl)ccc2-n2c(C)nnc21 (centres undefined) | 8.9 | > 200 | 1 | 18 | 1 | – | –
Cc1nnc2n1-c1ccc(Cl)cc1C(c1ccccc1)=NC2C (centres undefined) | 0.1 | – | 0.056 | 1.8 | 0.056 | > 200 | –
CCOC(=O)C1(C)N=C(c2ccccc2)c2cc(Cl)ccc2-n2c(C)nnc21 (centres undefined) | 40 | > 200 | 16 | 112 | 18 | – | –
CCOC(=O)CC1(C(=O)OCC)N=C(c2ccccc2)c2cc(Cl)ccc2-n2c(C)nnc21 (centres undefined) | > 50 | > 200 | > 200 | > 200 | > 200 | – | –
Cc1nnc2n1-c1ccc(Cl)cc1C(c1ccccc1)NC2=O (centres undefined) | > 25 | > 100 | > 100 | > 100 | – | – | –
Cc1nnc2n1-c1ccc(Cl)cc1C(c1ccccc1)=[N+]([O-])C2 | 1.8 | > 200 | 0.2 | 10 | 0.2 | – | –
Cc1nnc2n1-c1ccc(Cl)cc1C(c1ccccc1)=NC2N (centres undefined) | 3.5 | – | 0.36 | 18 | 0.63 | > 100 | –
CCOC(=O)C1N=C(c2ccccc2)c2cc(Cl)ccc2-n2c(C)nnc21 (centres undefined) | > 100 | – | 50 | > 100 | 45 | > 100 | –
Cc1nnc2n1-c1ccc(Cl)cc1C1(c3ccccc3)ON1C2 (centres undefined) | 0.2 | > 25 | 0.12 | 2.5 | 0.12 | – | –
Cc1nnc2n1-c1ccc(Cl)cc1C(c1ccccc1)=NC2CC(=O)O (centres undefined) | 5 | – | 0.9 | 13 | 0.9 | > 200 | –
Cc1nnc2n1-c1ccc(Cl)cc1C(c1ccccc1)N=C2N (centres undefined) | > 100 | > 200 | 40 | > 200 | 40 | – | –
CCOC(=O)C1(N)N=C(c2ccccc2)c2cc(Cl)ccc2-n2c(C)nnc21 (centres undefined) | 32 | > 200 | 3.1 | 159 | 4.5 | – | –
Cc1nnc2n1-c1ccc(Cl)cc1C(c1ccccc1)=NC2O (centres undefined) [4-HYDROXY-ALPRAZOLAM] | 8.9 | > 50 | 4 | 23 | 4 | – | –
Cc1nnc2n1-c1ccc(Cl)cc1C(c1ccccc1)=NC2 [ALPRAZOLAM] | 0.2 | > 100 | 0.02 | – | 0.02 | – | 0.6
